Results as given in ChEMBL document CHEMBL2016452, “Flavones and structurally related 4-chromenones inhibit carbonic anhydrases by a different mechanism of action compared to coumarins” (Bioorg Med Chem Lett, 2012).
pKi: −log10 of the molar value.

What was measured:
Carbonic anhydrase 12 [1] = molecular target: T1, Carbonic anhydrase 12 (Homo sapiens, UniProt O43570); test: Inhibition of transmembrane tumor-associated human carbonic anhydrase 12 preincubated for 12 hrs by stopped flow CO2 hydration assay
T1 sequence (O43570 whole entry): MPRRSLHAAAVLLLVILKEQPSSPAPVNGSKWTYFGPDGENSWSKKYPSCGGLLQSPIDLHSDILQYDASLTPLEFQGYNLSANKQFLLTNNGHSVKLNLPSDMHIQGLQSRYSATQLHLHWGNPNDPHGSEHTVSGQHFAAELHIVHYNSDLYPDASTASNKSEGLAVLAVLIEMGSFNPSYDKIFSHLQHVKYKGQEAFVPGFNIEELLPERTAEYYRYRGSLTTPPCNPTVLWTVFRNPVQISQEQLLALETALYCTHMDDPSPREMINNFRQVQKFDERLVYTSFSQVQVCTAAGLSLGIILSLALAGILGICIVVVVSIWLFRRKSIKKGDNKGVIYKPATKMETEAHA
Outline: (§1)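 Stopped-flow CO2 hydration, with phenol red 0.2 mM as indicator read at 557 nm. Buffer 20 mM Hepes pH 7.5 with 20 mM NaClO4 for ionic strength. Initial rates followed for 10–100 s, with uncatalyzed rates subtracted. Inhibitor stock 0.1 mM in water, diluted in assay buffer. Enzyme and inhibitor preincubated 12 h at 4 °C. KI by non-linear least squares, mean of at least three determinations.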

Carbonic anhydrase 9 [2] = molecular target: T2, Carbonic anhydrase 9 (Homo sapiens, UniProt Q16790); test: Inhibition of transmembrane tumor-associated human carbonic anhydrase 9 preincubated for 12 hrs by stopped flow CO2 hydration assay; outline: as §1
Carbonic anhydrase 2 [3] = molecular target: T3, Carbonic anhydrase 2 (Homo sapiens, UniProt P00918); test: Inhibition of cytosolic human carbonic anhydrase 2 preincubated for 15 mins by stopped flow CO2 hydration assay
Carbonic anhydrase 9 [4] = molecular target: T2, Carbonic anhydrase 9; test: Inhibition of transmembrane tumor-associated human carbonic anhydrase 9 preincubated for 15 mins by stopped flow CO2 hydration assay
Outline: (§2)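 Stopped-flow CO2 hydration, with phenol red 0.2 mM as indicator at 557 nm. Buffer 20 mM Hepes pH 7.5 with 20 mM NaClO4. Initial rates measured over 10–100 s, with uncatalyzed rate subtracted. Inhibitor stock 0.1 mM in water, diluted with assay buffer. Enzyme and inhibitor preincubated 15 min at room temperature. KI by non-linear least squares, mean of at least three determinations.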

Carbonic anhydrase 1 [5] = molecular target: T4, Carbonic anhydrase 1 (Homo sapiens, UniProt P00915); test: Inhibition of cytosolic human carbonic anhydrase 1 preincubated for 12 hrs by stopped flow CO2 hydration assay; outline: as §1
T4 sequence (P00915 whole entry): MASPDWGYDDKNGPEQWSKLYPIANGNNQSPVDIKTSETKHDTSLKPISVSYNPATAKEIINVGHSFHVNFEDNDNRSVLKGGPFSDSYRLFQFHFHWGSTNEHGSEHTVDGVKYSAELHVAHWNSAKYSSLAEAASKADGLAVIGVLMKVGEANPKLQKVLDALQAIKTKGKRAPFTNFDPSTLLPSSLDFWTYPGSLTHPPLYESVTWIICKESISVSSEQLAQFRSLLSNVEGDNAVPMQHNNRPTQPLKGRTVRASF

Carbonic anhydrase 1 [6] = molecular target: T4, Carbonic anhydrase 1; test: Inhibition of cytosolic human carbonic anhydrase 1 preincubated for 15 mins by stopped flow CO2 hydration assay
Carbonic anhydrase 12 [7] = molecular target: T1, Carbonic anhydrase 12; test: Inhibition of transmembrane tumor-associated human carbonic anhydrase 12 preincubated for 15 mins by stopped flow CO2 hydration assay; outline: as §2
Carbonic anhydrase 2 [8] = molecular target: T3, Carbonic anhydrase 2; test: Inhibition of cytosolic human carbonic anhydrase 2 preincubated for 12 hrs by stopped flow CO2 hydration assay; outline: as §1
[9] = molecular target: Carbonic anhydrase 5B, mitochondrial (Homo sapiens, UniProt Q9Y2D0); test: Inhibition of human carbonic anhydrase 5b preincubated for 15 mins by stopped flow CO2 hydration assay
Chain of Carbonic anhydrase 5B, mitochondrial (Q9Y2D0 whole entry): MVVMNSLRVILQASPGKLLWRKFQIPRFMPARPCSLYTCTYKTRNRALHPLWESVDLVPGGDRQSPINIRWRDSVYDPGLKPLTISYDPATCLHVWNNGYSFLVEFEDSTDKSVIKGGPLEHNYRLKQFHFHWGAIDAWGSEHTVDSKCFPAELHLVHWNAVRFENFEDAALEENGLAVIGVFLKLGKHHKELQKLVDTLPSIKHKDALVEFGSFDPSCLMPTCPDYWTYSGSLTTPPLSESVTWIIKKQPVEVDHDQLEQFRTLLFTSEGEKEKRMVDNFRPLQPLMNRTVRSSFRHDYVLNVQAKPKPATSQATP

Carbonic anhydrase 15 = molecular target: T5, Carbonic anhydrase 15 (Mus musculus, UniProt Q99N23); test: Inhibition of mouse carbonic anhydrase 15 preincubated for 15 mins by stopped flow CO2 hydration assay; outline: as §2
T5 sequence (Q99N23 whole entry): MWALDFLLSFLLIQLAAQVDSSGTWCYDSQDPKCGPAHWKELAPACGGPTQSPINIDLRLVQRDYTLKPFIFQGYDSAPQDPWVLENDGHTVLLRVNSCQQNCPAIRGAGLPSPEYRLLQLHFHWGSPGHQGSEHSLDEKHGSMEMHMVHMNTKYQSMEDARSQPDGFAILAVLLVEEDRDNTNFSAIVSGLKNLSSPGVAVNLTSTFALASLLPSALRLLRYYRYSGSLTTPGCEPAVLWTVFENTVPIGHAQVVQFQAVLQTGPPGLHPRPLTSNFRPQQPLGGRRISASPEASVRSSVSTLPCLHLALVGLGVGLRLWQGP

Carbonic anhydrase 4 = Carbonic anhydrase 4 (Homo sapiens, UniProt P22748); test: Inhibition of human carbonic anhydrase 4 preincubated for 15 mins by stopped flow CO2 hydration assay
Chain of Carbonic anhydrase 4 (P22748 whole entry): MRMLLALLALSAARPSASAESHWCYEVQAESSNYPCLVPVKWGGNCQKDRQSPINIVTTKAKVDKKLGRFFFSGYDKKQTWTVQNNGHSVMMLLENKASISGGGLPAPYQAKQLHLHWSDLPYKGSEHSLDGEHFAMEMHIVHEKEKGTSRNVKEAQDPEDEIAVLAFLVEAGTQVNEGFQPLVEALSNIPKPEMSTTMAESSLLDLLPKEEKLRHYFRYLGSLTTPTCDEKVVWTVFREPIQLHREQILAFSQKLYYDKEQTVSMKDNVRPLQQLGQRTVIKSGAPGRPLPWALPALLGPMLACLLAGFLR

Carbonic anhydrase 14 = Carbonic anhydrase 14 (Homo sapiens, UniProt Q9ULX7); test: Inhibition of human carbonic anhydrase 14 preincubated for 15 mins by stopped flow CO2 hydration assay
Chain of Carbonic anhydrase 14 (Q9ULX7 whole entry): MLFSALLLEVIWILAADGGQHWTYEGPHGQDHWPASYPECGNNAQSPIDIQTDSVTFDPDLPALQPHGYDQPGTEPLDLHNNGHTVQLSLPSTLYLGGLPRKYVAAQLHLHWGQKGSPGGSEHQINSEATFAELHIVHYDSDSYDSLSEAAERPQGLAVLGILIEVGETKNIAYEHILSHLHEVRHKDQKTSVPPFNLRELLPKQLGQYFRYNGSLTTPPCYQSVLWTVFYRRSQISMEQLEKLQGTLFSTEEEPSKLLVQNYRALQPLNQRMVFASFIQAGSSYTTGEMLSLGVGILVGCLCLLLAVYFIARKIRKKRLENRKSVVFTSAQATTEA

Carbonic anhydrase 7 = Carbonic anhydrase 7 (Homo sapiens, UniProt P43166); test: Inhibition of human carbonic anhydrase 7 preincubated for 15 mins by stopped flow CO2 hydration assay; outline: as §2
Chain of Carbonic anhydrase 7 (P43166 whole entry): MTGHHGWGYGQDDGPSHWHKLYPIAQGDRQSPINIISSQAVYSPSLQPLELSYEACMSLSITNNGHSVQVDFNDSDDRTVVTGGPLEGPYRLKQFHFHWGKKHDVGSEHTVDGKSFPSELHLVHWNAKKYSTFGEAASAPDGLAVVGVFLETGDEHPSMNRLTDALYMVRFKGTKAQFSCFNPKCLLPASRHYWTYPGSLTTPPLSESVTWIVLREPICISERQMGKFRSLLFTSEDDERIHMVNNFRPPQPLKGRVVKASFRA

Carbonic anhydrase 6 = Carbonic anhydrase 6 (Homo sapiens, UniProt P23280); test: Inhibition of human carbonic anhydrase 6 preincubated for 15 mins by stopped flow CO2 hydration assay
Chain of Carbonic anhydrase 6 (P23280 whole entry): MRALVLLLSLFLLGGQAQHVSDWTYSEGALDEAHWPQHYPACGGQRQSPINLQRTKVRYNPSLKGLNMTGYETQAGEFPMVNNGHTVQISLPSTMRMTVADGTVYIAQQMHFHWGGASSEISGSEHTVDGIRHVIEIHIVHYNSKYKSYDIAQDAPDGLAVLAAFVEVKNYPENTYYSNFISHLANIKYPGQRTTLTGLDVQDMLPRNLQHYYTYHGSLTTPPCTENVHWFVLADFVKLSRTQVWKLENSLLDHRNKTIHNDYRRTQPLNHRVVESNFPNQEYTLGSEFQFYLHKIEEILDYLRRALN

[10] = molecular target: Carbonic anhydrase 5A, mitochondrial (Homo sapiens, UniProt P35218); test: Inhibition of human carbonic anhydrase 5a preincubated for 15 mins by stopped flow CO2 hydration assay
Chain of Carbonic anhydrase 5A, mitochondrial (P35218 whole entry): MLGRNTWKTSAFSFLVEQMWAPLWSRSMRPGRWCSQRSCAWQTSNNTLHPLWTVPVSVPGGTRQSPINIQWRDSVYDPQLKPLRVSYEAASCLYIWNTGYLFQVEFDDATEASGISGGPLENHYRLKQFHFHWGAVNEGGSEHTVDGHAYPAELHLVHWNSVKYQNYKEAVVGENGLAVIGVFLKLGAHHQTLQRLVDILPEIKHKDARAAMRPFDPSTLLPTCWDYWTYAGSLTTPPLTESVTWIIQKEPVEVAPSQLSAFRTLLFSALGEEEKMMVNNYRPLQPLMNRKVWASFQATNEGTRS

Carbonic anhydrase 3 = Carbonic anhydrase 3 (Homo sapiens, UniProt P07451); test: Inhibition of human carbonic anhydrase 3 preincubated for 15 mins by stopped flow CO2 hydration assay
Chain of Carbonic anhydrase 3 (P07451 whole entry): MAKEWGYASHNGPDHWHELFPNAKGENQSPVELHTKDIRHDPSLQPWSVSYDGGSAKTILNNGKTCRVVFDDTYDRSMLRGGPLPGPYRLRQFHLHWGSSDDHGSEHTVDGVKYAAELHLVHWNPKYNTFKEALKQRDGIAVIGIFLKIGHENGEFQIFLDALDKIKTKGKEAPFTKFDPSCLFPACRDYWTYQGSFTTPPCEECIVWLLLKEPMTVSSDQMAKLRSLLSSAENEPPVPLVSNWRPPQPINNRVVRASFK

Carbonic anhydrase 13 = Carbonic anhydrase 13 (Homo sapiens, UniProt Q8N1Q1); test: Inhibition of human carbonic anhydrase 13 preincubated for 15 mins by stopped flow CO2 hydration assay
Chain of Carbonic anhydrase 13 (Q8N1Q1 whole entry): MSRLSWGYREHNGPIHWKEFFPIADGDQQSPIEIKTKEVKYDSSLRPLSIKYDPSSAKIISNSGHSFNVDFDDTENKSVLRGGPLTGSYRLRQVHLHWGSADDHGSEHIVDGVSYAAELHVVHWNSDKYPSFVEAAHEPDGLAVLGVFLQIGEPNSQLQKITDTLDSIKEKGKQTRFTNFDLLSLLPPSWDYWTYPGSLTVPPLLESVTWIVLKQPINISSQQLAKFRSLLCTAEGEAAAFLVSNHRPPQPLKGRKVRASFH

Compound | pKi (Carbonic anhydrase 12 [1]) | pKi (Carbonic anhydrase 9 [2]) | pKi (Carbonic anhydrase 2 [3]) | pKi (Carbonic anhydrase 9 [4]) | pKi (Carbonic anhydrase 1 [5]) | pKi (Carbonic anhydrase 1 [6]) | pKi (Carbonic anhydrase 12 [7]) | pKi (Carbonic anhydrase 2 [8]) | pKi [9] | pKi (Carbonic anhydrase 15) | pKi (Carbonic anhydrase 4) | pKi (Carbonic anhydrase 14) | pKi (Carbonic anhydrase 7) | pKi (Carbonic anhydrase 6) | pKi [10] | pKi (Carbonic anhydrase 3) | pKi (Carbonic anhydrase 13)
O=c1cc(-c2ccccc2)oc2ccccc12 [FLAVONE] | 5.13 | 5.37 | 5.06 | 5.38 | 5.73 | 5.72 | 5.14 | 5.06 |  |  |  |  |  |  |  |  | 
Oc1ccc(C=Cc2cc(O)cc(O)c2)cc1 (mixture of isomers) |  |  | 5.76 | 5.02 |  |  | 5.09 |  | 5.49 | 5.59 | 5.40 | 5.71 | 5.05 | 5.06 | 5.54 | 5.17 | 5.08
Nc1oc2ccc(Cl)cc2c(=O)c1-c1ccc(Cl)cc1 |  |  |  | 5.47 |  |  | 5.03 |  |  | 5.43 |  |  | 5.10 |  |  |  | 
O=c1cc(-c2ccccc2)oc2cc(O)ccc12 [7-HYDROXYFLAVONE] | 5.07 | 5.31 | 5.65 | 5.31 | 5.46 | 5.47 | 5.08 | 5.63 |  |  |  |  |  |  |  |  | 
COc1ccc(-c2c(N)oc3ccc(Cl)cc3c2=O)cc1 |  |  |  | 5.62 |  |  | 5.19 |  |  | 5.78 |  |  | 5.17 |  |  |  | 
O=c1c(O)c(-c2ccccc2)oc2ccccc12 [FLAVONOL] | 5.18 | 5.25 | 5.03 | 5.26 | 5.29 | 5.28 | 5.18 | 5.04 |  |  |  |  |  |  |  |  | 
O=c1cc(-c2ccccc2)oc2cc(O)cc(O)c12 [CHRYSIN] | 5.04 | 5.57 | 5.36 | 5.58 | 5.27 | 5.26 | 5.05 | 5.37 |  |  |  |  |  |  |  |  | 
